{
  "source": "ChEMBL document CHEMBL1121813",
  "about": "“Dihydrochalcone sweeteners. A study of the atypical temporal phenomena” (1981)",
  "type_in_all_cases": "functional",
  "key": {"Homo sapiens [1]": {"organism": "Homo sapiens", "test": "Intensity calculated on a weight basis relative to an 85500 ppm sucrose solution at a concentration of 240 ppm (mean value)", "procedure,_shortened": "(§1)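 Trained human panel tasted aqueous solutions of purity-checked (≥95 weight percent) compounds cleared for mutagenicity and mouse oral toxicity. Weight-basis intensity I_w = perceived intensity × (85500 ppm sucrose / compound concentration in ppm). The mean is reported with 2S_m limits; data deviating excessively at 95% confidence were rejected by the t-value method.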"}, "Homo sapiens [2]": {"organism": "Homo sapiens", "test": "Sour character at a concentration of 240 ppm (mean value)", "procedure,_shortened": "(§2)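 Trained human sensory panel (Swartz method) tasted dilute aqueous solutions of the compounds, which had to be ≥95 weight percent pure and free of mutagenicity and toxicity. Taste character is reported as the mean value with 2S_m limits. Data deviating excessively at the 95% confidence level were rejected by the t-value method.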"}, "Homo sapiens [3]": {"organism": "Homo sapiens", "test": "Salty character at a concentration of 240 ppm (mean value)", "procedure,_shortened": "as §2"}, "Homo sapiens [4]": {"organism": "Homo sapiens", "test": "Bitter character at a concentration of 240 ppm (mean value)", "procedure,_shortened": "(§3)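 Trained human panel tasted aqueous solutions. Each judge reported whether there was an aftertaste and its character (sweet, bitter or bitter-sweet). The value is the percentage of judgments reporting a bitter aftertaste.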"}, "Homo sapiens [5]": {"organism": "Homo sapiens", "test": "Experimentally determined perceived intensity of compound at a concentration of 240 ppm (mean value)", "procedure,_shortened": "(§4)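 Trained human sensory panel of judges tasted aqueous solutions of the compound. Samples had to be ≥95 weight % pure (HPLC, proton titration, Karl Fischer), non-mutagenic in five Salmonella typhimurium strains with and without microsomal activation, and non-toxic in a single-oral-dose mouse test. Perceived intensity (Ip) was read from time–intensity curves at 4- or 6-s intervals and averaged. Outliers at the 95% level were rejected by t-value. Values reported as mean (2Sm).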"}, "Homo sapiens [6]": {"organism": "Homo sapiens", "test": "Sweet / Bitter character at a concentration of 240 ppm (mean value); 7/93"}, "Homo sapiens [7]": {"organism": "Homo sapiens", "test": "Number of taste judgments per compound"}, "Homo sapiens [8]": {"organism": "Homo sapiens", "test": "Percentage of judgments reporting an aftertaste at a concentration of 240 ppm and character thereof", "procedure,_shortened": "(§5)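 Trained judges tasted aqueous solutions of the compounds, which had to be ≥95 weight percent pure and to have passed mutagenicity and single oral dose toxicity screening. The value is the percentage of panel judgments reporting an aftertaste. Where given, its character is recorded as sweet, bitter or bitter-sweet.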"}, "Homo sapiens [9]": {"organism": "Homo sapiens", "test": "Sweet character at a concentration of 240 ppm (mean value)", "procedure,_shortened": "as §2"}, "Homo sapiens [10]": {"organism": "Homo sapiens", "test": "Other taste character at a concentration of 240 ppm (mean value)", "procedure,_shortened": "as §2"}, "Homo sapiens [11]": {"organism": "Homo sapiens", "test": "Intensity calculated on a molar basis relative to a 0.25 M sucrose solution at a concentration of 240 ppm (mean value)", "procedure,_shortened": "(§6)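 Trained human judges tasted aqueous solutions of the test compound; compounds were first required to be ≥95 weight percent pure and free of mutagenicity (five Salmonella typhimurium strains, ± microsomal activation) and of single oral dose mouse toxicity. Molar intensity I_m = perceived intensity × (0.25 M sucrose / compound molar concentration). The mean is reported with 2S_m limits; outliers were rejected at 95% confidence by t-value.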"}, "Homo sapiens [12]": {"organism": "Homo sapiens", "test": "Sour character at a concentration of 250 ppm (mean value)", "procedure,_shortened": "as §2"}, "Homo sapiens [13]": {"organism": "Homo sapiens", "test": "Intensity calculated on a weight basis relative to an 85500 ppm sucrose solution at a concentration of 250 ppm (mean value)", "procedure,_shortened": "as §1"}, "Homo sapiens [14]": {"organism": "Homo sapiens", "test": "Bitter character at a concentration of 250 ppm (mean value)", "procedure,_shortened": "as §3"}, "Homo sapiens [15]": {"organism": "Homo sapiens", "test": "Experimentally determined perceived intensity of compound at a concentration of 250 ppm (mean value)", "procedure,_shortened": "as §4"}, "Homo sapiens [16]": {"organism": "Homo sapiens", "test": "Sweet / Bitter character at a concentration of 250 ppm (mean value); 14/86"}, "Homo sapiens [17]": {"organism": "Homo sapiens", "test": "Sweet character at a concentration of 250 ppm (mean value)", "procedure,_shortened": "as §2"}, "Homo sapiens [18]": {"organism": "Homo sapiens", "test": "Intensity calculated on a molar basis relative to a 0.25 M sucrose solution at a concentration of 250 ppm (mean value)", "procedure,_shortened": "as §6"}, "Homo sapiens [19]": {"organism": "Homo sapiens", "test": "Salty character at a concentration of 250 ppm (mean value)", "procedure,_shortened": "as §2"}, "Homo sapiens [20]": {"organism": "Homo sapiens", "test": "Other taste character at a concentration of 250 ppm (mean value)", "procedure,_shortened": "as §2"}, "Homo sapiens [21]": {"organism": "Homo sapiens", "test": "Percentage of judgments reporting an aftertaste at a concentration of 250 ppm and character thereof", "procedure,_shortened": "as §5"}, "Homo sapiens [22]": {"organism": "Homo sapiens", "test": "Experimentally determined perceived intensity of compound at a concentration of 1000 ppm (mean value)", "procedure,_shortened": "as §4"}, "Homo sapiens [23]": {"organism": "Homo sapiens", "test": "Percentage of judgments reporting an aftertaste at a concentration of 1000 ppm", "procedure,_shortened": "as §5"}, "Homo sapiens [24]": {"organism": "Homo sapiens", "test": "Intensity calculated on a weight basis relative to an 85500 ppm sucrose solution at a concentration of 246 ppm (mean value)", "procedure,_shortened": "as §1"}, "Homo sapiens [25]": {"organism": "Homo sapiens", "test": "Sour character at a concentration of 246 ppm (mean value)"}, "Homo sapiens [26]": {"organism": "Homo sapiens", "test": "Salty character at a concentration of 246 ppm (mean value)"}, "Homo sapiens [27]": {"organism": "Homo sapiens", "test": "Bitter character at a concentration of 246 ppm (mean value)", "procedure,_shortened": "as §3"}, "Homo sapiens [28]": {"organism": "Homo sapiens", "test": "Experimentally determined perceived intensity of compound at a concentration of 246 ppm (mean value)", "procedure,_shortened": "as §4"}, "Homo sapiens [29]": {"organism": "Homo sapiens", "test": "Sweet / Bitter character at a concentration of 246 ppm (mean value); 44/56"}, "Homo sapiens [30]": {"organism": "Homo sapiens", "test": "Sweet character at a concentration of 246 ppm (mean value)"}, "Homo sapiens [31]": {"organism": "Homo sapiens", "test": "Intensity calculated on a molar basis relative to a 0.25 M sucrose solution at a concentration of 246 ppm (mean value)", "procedure,_shortened": "as §6"}, "Homo sapiens [32]": {"organism": "Homo sapiens", "test": "Other taste character at a concentration of 246 ppm (mean value)", "procedure,_shortened": "as §2"}, "Homo sapiens [33]": {"organism": "Homo sapiens", "test": "Percentage of judgments reporting an aftertaste at a concentration of 246 ppm and character thereof", "procedure,_shortened": "as §5"}, "Homo sapiens [34]": {"organism": "Homo sapiens", "test": "Sweet character at a concentration of 33.4 ppm (mean value)"}, "Homo sapiens [35]": {"organism": "Homo sapiens", "test": "Intensity calculated on a weight basis relative to an 85500 ppm sucrose solution at a concentration of 33.4 ppm (mean value)", "procedure,_shortened": "as §1"}, "Homo sapiens [36]": {"organism": "Homo sapiens", "test": "Experimentally determined perceived intensity of compound at a concentration of 33.4 ppm (mean value)", "procedure,_shortened": "as §4"}, "Homo sapiens [37]": {"organism": "Homo sapiens", "test": "Bitter character at a concentration of 33.4 ppm (mean value)", "procedure,_shortened": "as §3"}, "Homo sapiens [38]": {"organism": "Homo sapiens", "test": "Sour character at a concentration of 33.4 ppm (mean value)"}, "Homo sapiens [39]": {"organism": "Homo sapiens", "test": "Sweet / Bitter character at a concentration of 33.4 ppm (mean value); 66/34"}, "Homo sapiens [40]": {"organism": "Homo sapiens", "test": "Intensity calculated on a molar basis relative to a 0.25 M sucrose solution at a concentration of 33.4 ppm (mean value)", "procedure,_shortened": "as §6"}, "Homo sapiens [41]": {"organism": "Homo sapiens", "test": "Other taste character at a concentration of 33.4 ppm (mean value)", "procedure,_shortened": "as §2"}, "Homo sapiens [42]": {"organism": "Homo sapiens", "test": "Percentage of judgments reporting an aftertaste at a concentration of 33.4 ppm and character thereof"}, "Homo sapiens [43]": {"organism": "Homo sapiens", "test": "Salty character at a concentration of 33.4 ppm (mean value)"}},
  "data": [
    {"compound": "COc1ccc(CCCc2c(O)cc(O)cc2O)cc1O", "values": [
      {"measurement": "IW", "setting": "Homo sapiens [1]", "result": 89},
      {"measurement": "Taste character", "setting": "Homo sapiens [2]", "result": 0},
      {"measurement": "Taste character", "setting": "Homo sapiens [3]", "result": 0},
      {"measurement": "Taste character", "setting": "Homo sapiens [4]", "result": 88},
      {"measurement": "IP", "setting": "Homo sapiens [5]", "result": 0.25},
      {"measurement": "Taste character", "setting": "Homo sapiens [6]", "result": 7},
      {"measurement": "Judgments", "setting": "Homo sapiens [7]", "result": 12},
      {"measurement": "Judgments", "setting": "Homo sapiens [8]", "result": 0},
      {"measurement": "Taste character", "setting": "Homo sapiens [9]", "result": 7},
      {"measurement": "Taste character", "setting": "Homo sapiens [10]", "result": 5},
      {"measurement": "IM", "setting": "Homo sapiens [11]", "result": 76}
    ]},
    {"compound": "O=C([O-])COc1cc(O)c(C(=O)CCc2ccc(Cl)c(O)c2)c(O)c1.[Na+]", "values": [
      {"measurement": "Taste character", "setting": "Homo sapiens [12]", "result": 0},
      {"measurement": "IW", "setting": "Homo sapiens [13]", "result": 27},
      {"measurement": "Taste character", "setting": "Homo sapiens [14]", "result": 70},
      {"measurement": "IP", "setting": "Homo sapiens [15]", "result": 0.28},
      {"measurement": "Judgments", "setting": "Homo sapiens [7]", "result": 12},
      {"measurement": "Taste character", "setting": "Homo sapiens [16]", "result": 14},
      {"measurement": "Taste character", "setting": "Homo sapiens [17]", "result": 11},
      {"measurement": "IM", "setting": "Homo sapiens [18]", "result": 31},
      {"measurement": "Taste character", "setting": "Homo sapiens [19]", "result": 0},
      {"measurement": "Taste character", "setting": "Homo sapiens [20]", "result": 19},
      {"measurement": "Judgments", "setting": "Homo sapiens [21]", "result": 0}
    ]},
    {"compound": "COc1ccc(CCC(=O)OC2C[C@](O)(C(=O)O)C[C@@H](O)[C@H]2O)cc1O", "note": "(some centres not stated)", "values": [
      {"measurement": "IP", "setting": "Homo sapiens [22]", "result": 0},
      {"measurement": "Judgments", "setting": "Homo sapiens [7]", "result": 1},
      {"measurement": "Judgments", "setting": "Homo sapiens [23]", "result": 0}
    ]},
    {"compound": "O=C([O-])COc1cc(O)c(C(=O)CCc2cccc(O)c2)c(O)c1.[Na+]", "values": [
      {"measurement": "IW", "setting": "Homo sapiens [24]", "result": 76},
      {"measurement": "Taste character", "setting": "Homo sapiens [25]", "result": 0},
      {"measurement": "Taste character", "setting": "Homo sapiens [26]", "result": 0},
      {"measurement": "Taste character", "setting": "Homo sapiens [27]", "result": 49},
      {"measurement": "IP", "setting": "Homo sapiens [28]", "result": 0.22},
      {"measurement": "Taste character", "setting": "Homo sapiens [29]", "result": 44},
      {"measurement": "Judgments", "setting": "Homo sapiens [7]", "result": 12},
      {"measurement": "Taste character", "setting": "Homo sapiens [30]", "result": 38},
      {"measurement": "IM", "setting": "Homo sapiens [31]", "result": 79},
      {"measurement": "Taste character", "setting": "Homo sapiens [32]", "result": 13},
      {"measurement": "Judgments", "setting": "Homo sapiens [33]", "result": 62}
    ]},
    {"compound": "COc1ccc(C2CC(=O)c3c(O)cccc3O2)cc1O", "note": "(configuration not stated)", "values": [
      {"measurement": "Taste character", "setting": "Homo sapiens [34]", "result": 62},
      {"measurement": "IW", "setting": "Homo sapiens [35]", "result": 1700},
      {"measurement": "IP", "setting": "Homo sapiens [36]", "result": 0.68},
      {"measurement": "Taste character", "setting": "Homo sapiens [37]", "result": 32},
      {"measurement": "Taste character", "setting": "Homo sapiens [38]", "result": 6},
      {"measurement": "Judgments", "setting": "Homo sapiens [7]", "result": 8},
      {"measurement": "Taste character", "setting": "Homo sapiens [39]", "result": 66},
      {"measurement": "IM", "setting": "Homo sapiens [40]", "result": 1400},
      {"measurement": "Taste character", "setting": "Homo sapiens [41]", "result": 0},
      {"measurement": "Judgments", "setting": "Homo sapiens [42]", "result": 42},
      {"measurement": "Taste character", "setting": "Homo sapiens [43]", "result": 0}
    ]}
  ]
}
